# From PubChem
# Hits are enriched below; roughly 2.5% of the tested compounds scored in any of these assays.
# OX1R antag-1: blocks the human orexin 1 receptor; O43613; OX1R-expressing cells, FRET antagonist read-out; inhibition, % at 6.6 µM; hit rate 1.8% among 330,000; AID 485270; in the data active = inhibition mostly above about 38%, no sharp cut-off; inactive = mostly below about 40%;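 note: 0% = agonist challenge alone and 100% = reference antagonist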
# Target sequence (O43613 whole entry, looked up): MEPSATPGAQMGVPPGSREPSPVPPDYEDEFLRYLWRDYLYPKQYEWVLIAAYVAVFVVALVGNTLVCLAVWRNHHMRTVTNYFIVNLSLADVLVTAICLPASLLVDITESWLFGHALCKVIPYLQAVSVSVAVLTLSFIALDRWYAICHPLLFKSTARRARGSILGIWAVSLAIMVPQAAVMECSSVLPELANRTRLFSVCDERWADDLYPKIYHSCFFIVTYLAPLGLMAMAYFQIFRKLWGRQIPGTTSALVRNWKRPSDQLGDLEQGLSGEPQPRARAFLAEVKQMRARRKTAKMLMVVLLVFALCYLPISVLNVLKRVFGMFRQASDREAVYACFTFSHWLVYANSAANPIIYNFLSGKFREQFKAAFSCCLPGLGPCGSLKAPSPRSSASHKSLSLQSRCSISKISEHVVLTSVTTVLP
# TRPML3 ag: human mucolipin-3 channel agonism; Q8TDD5; HEK293 TRPML3-YFP, Fluo-8 calcium fluorescence; 100% = the carbachol control signal; activation, % at 3 µM; hit rate 0.29% among 220,000; AID 1448;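 active = activation above its plate's cutoff, the mean activation of the plate's test wells plus 3 SD, cut at about 12% in these data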;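 note: 0% = DMSO only wells and 100% = carbachol wells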
#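 system = HEK293 cells stably carrying human TRPML3-YFP | doses = one concentration, 3 µM nominal, 0.3% DMSO | timing = dye loading 1 h 37 °C then 30 min ambient, 125 s read | detection = Fluo-8 calcium dye fluorescence, ex 470-495, em 515-575 nm | benchmarks = high control carbachol 87 µM, low control DMSO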
# CHO parental Ca: signal in parental CHO cells, OX1R antagonist counter-screen. hit rate 0.63% among 330,000. parental CHO-K1, ATP-induced calcium, Fluo-8 fluorescence. inhibition, % at 5.6 µM;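 active = inhibition above that plate's mean sample inhibition plus 3 SD, cut at about 26% in these data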;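 note: 0% = ATP-challenged DMSO wells and 100% = DMSO wells without ATP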
#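 test system = CHO parental line | reagent = ATP stimulus | measured by = intracellular calcium via Fluo-8 no-wash fluorescent dye | control set = ATP and no-ATP DMSO wells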
# zfTRPN1 agonist: activates the zebrafish TRPN1 channel; HEK293 zebrafish TRPN1-YFP, Fluo-8 calcium fluorescence; 100% = response to 87 µM carbachol; activation, % at 3 µM; hit rate 0.18% among 220,000; AID 1424;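 active = activation above its plate's cutoff, the mean activation of test wells on that plate plus 3 SD, cut at about 19% in these data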;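 note: 0% = DMSO alone and 100% = 87 µM carbachol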
#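 Control set: carbachol 87 µM as high control, DMSO as low control; system: HEK293 stable line with zebrafish TRPN1-YFP; read-out: % activation versus carbachol response; detection: intracellular calcium fluorescence with Fluo-8; doses: single test compound dose, 3 µM nominal, 0.3% DMSO; schedule: dye 1 h 37 °C plus 30 min RT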
# OX1R antag-2: antagonists of human orexin 1 receptor. O43613. hit rate 0.43% among 330,000. inhibition, % at 5 µM. AID 434989. CHO/OX1R cells, Fluo-8 calcium fluorescence, orexin A;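 active = inhibition above its plate's threshold, mean inhibition of all tested compounds on the plate plus 3 SD, cut at about 37% in these data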;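 note: 0% = orexin A challenge wells and 100% = SB-334867-A antagonist wells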
# * marks the source's active call; other numbers are inactive results; nt = no result shown.
SMILES,OX1R antag-1,TRPML3 ag,CHO parental Ca,zfTRPN1 agonist,OX1R antag-2
Cc1ccccc1-n1c(-c2ccoc2)nc2ccccc2c1=O,9.3,0.4,-8.9,1.3,-27.6
COc1cc2c(cc1OC)-c1c(OC)c(OC)c(OC)c3ccnc(c13)C2=O,68.2*,-0.5,-24.3,-0.5,-6.3
NN=C(N)N,17.0,nt,-7.6,nt,6.3
Cc1nc2ccccc2c(=O)n1-c1ccc(Cl)cc1[N+](=O)[O-],21.6,0.2,-8.3,-1.2,-28.8
N=C1c2ccccc2CN1c1ccc(F)c([N+](=O)[O-])c1,23.5,0.9,-4.9,0.1,-8.7
c1cc(C2N3CCCN2CC3)ccn1 (stereo not drawn),10.1,0.6,-3.3,1.4,-6.0
O=c1c2ccccc2nc(-c2ccccc2)n1-c1ccc(O)cc1,12.6,1.1,-9.4,0.6,-15.8
O=[N+]([O-])c1ccc(N2CCCCCC2)c2nonc12,103.4*,nt,93.3*,nt,101.8*
O=[N+]([O-])c1ccc(NCc2ccccc2)c2nonc12,45.3,215.7*,94.4*,332.1*,107.5*
CN(C)C1(c2nnnn2CCOC(=O)Nc2ccc(Cl)cc2)CCCCC1,18.3,1.9,-14.7,1.1,-18.5
CN(CC1COc2ccccc2O1)c1nc(-c2cccnc2)nc2ccccc12 (stereo not drawn),73.7*,0.6,-33.8,0.3,-27.9
COc1ccc(-c2cc(=NCC(=O)O)c3ccccc3o2)cc1,64.4*,nt,-25.8,nt,-18.6
NC(=O)CSc1nnc([C@@H](N)Cc2c[nH]c3ccccc23)o1,17.9,0.0,-0.1,1.3,-17.2
Cc1ccc(NP(=O)(Oc2ccccc2F)Oc2ccccc2F)cc1,13.4,-0.8,-4.0,0.2,3.1
O=C(CSC1c2ccccc2-c2ccccc21)N/N=C/c1ccccc1O,60.4*,0.3,-6.8,-0.7,-0.7
Cc1ncc(CNC(=O)N(CCCl)N=O)c(N)n1,15.5,nt,2.2,nt,-0.5
O=[N+]([O-])c1ccc(NCc2ccc(Cl)cc2)c2ccncc12,4.5,nt,-21.7,nt,-17.8
COC(=O)C1=C(c2ccc(-c3ccccc3)c(F)c2)C[C@@H]2CC[C@H]1N2C(=O)NCc1ccco1,4.4,nt,-24.9,nt,-7.3
CC1CC(C)CN(C(=O)COC(=O)c2cn(C)c3ccccc23)C1 (stereo not drawn),5.3,nt,-11.7,nt,-0.8
Cn1c[n+](C)cc1C(O)c1ccccc1 (stereo not drawn),0.2,1.0,-16.3,1.3,-6.8
CC(C)(C)c1cc(C=C(C#N)C#N)cc(C(C)(C)C)c1O,44.5*,nt,-5.1,nt,-11.6
Cc1cccc(NP(=O)(Oc2ccccc2F)Oc2ccccc2F)c1C,20.4,0.6,47.1*,0.1,5.6
O=[N+]([O-])c1ccc(N2CCOCC2)c2cccnc12,71.0*,1.2,-1.6,1.5,15.5
CN1CCc2cc(O)cc3c2[C@H]1Cc1ccc(O)c(O)c1-3,25.2,nt,11.3,nt,7.2
COc1ccc(-c2cc(=NCCCCCC(=O)O)c3cc(C)ccc3o2)cc1,nt,0.7,nt,1.3,nt
SMILES,OX1R antag-1,TRPML3 ag,CHO parental Ca,zfTRPN1 agonist,OX1R antag-2
C/C=C(\C)C(=O)OC1C(C)=C2C(C1OC(=O)CCCCC)C(C)(OC(C)=O)CC(OC(=O)CCC)C1(O)C2OC(=O)C1(C)O (stereo not drawn),2.3,nt,101.2*,nt,100.7*
O=C(CCC(=O)N1C[C@H]2C[C@@H](C1)c1cccc(=O)n1C2)NCc1cccc(C(F)(F)F)c1,18.5,nt,-10.4,nt,2.6
CCN(CC)P(=S)(c1c(C)nc2ccccn12)c1c(C)nc2ccccn12,32.5,0.2,-14.6,0.1,-19.3
COC1=CC(=O)[C@]2(C=C1OC)OC[C@@H]1Oc3c(ccc4c3C=CC(C)(C)O4)C(=O)[C@@H]12,32.6,nt,61.9*,nt,60.3*
C/C=C/CC#N,-0.5,nt,-0.2,nt,5.4
CN(C(=O)c1ccc(Cl)nc1)C1(c2ccccc2Cl)CCCCC1=O (stereo not drawn),14.2,0.9,-11.9,-1.1,-13.8
Nc1ccc2ccc3cccc[n+]3c2c1,36.1,nt,37.5*,nt,12.1
CC(C)[N+]12CCC(CC1)C(C(O)(c1ccccc1)c1ccccc1)C2 (stereo not drawn),4.8,-0.2,8.9,-0.6,-12.2
O=[N+]([O-])c1ccc(N2CCCNCC2)c2ncccc12,39.7*,1.0,-2.9,-1.0,-6.2
CC(C)Sc1nnc([C@@H](N)Cc2c[nH]c3ccccc23)o1,40.3*,1.1,-8.5,1.1,5.8
O=[N+]([O-])c1ccc(N2CCCCC2)c2ncccc12,44.2,0.5,-6.3,-2.1,-23.1
